Measured values from ChEMBL document CHEMBL2086305 (Eur J Med Chem, 2012).
Values belong to the molecule of their own block, whether it stands above or below them. Active and inactive are the calls of the source. The rule behind the calls is not given here.

How the values were obtained:
[1] = Antiplatelet activity against rabbit platelets assessed as inhibition of thrombin-induced platelet aggregation; type: functional, cell-based; details: Oryctolagus cuniculus
Rattus norvegicus [2] = assay: Drug metabolism in Sprague-Dawley rat plasma assessed as HTMP level at 20 mg/kg, administered via gastric tube after 0.167 hrs; type: ADME, organism-based; set-up: dose 20 mg/kg; details: in vivo, po
How it was run: (§1)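 Female Sprague-Dawley rats received 20 mg/kg. Whole blood was collected at 0.167–6 h and mixed with 4% formic acid. Samples were precipitated with acetonitrile and stored at −70 °C.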

Rattus norvegicus [3] = assay: Drug metabolism in Sprague-Dawley rat plasma assessed as HTMP level at 20 mg/kg, administered via gastric tube after 1 hr; type: ADME, organism-based; set-up: dose 20 mg/kg; details: in vivo, po; how it was run: as §1
Rattus norvegicus [4] = assay: Drug metabolism in Sprague-Dawley rat plasma assessed as HTMP level at 20 mg/kg, administered via gastric tube after 1.5 hrs; type: ADME, organism-based; set-up: dose 20 mg/kg; details: in vivo, po; how it was run: as §1
Rattus norvegicus [5] = assay: Drug metabolism in Sprague-Dawley rat plasma assessed as dabigatran level at 20 mg/kg, administered via gastric tube after 0.167 hrs; type: ADME, organism-based; set-up: dose 20 mg/kg; details: in vivo, po; how it was run: as §1
Rattus norvegicus [6] = assay: Drug metabolism in Sprague-Dawley rat plasma assessed as dabigatran level at 20 mg/kg, administered via gastric tube after 2 hrs; type: ADME, organism-based; set-up: dose 20 mg/kg; details: in vivo, po; how it was run: as §1
Rattus norvegicus [7] = assay: Drug metabolism in Sprague-Dawley rat plasma assessed as HTMP level at 20 mg/kg, administered via gastric tube after 6 hrs; type: ADME, organism-based; set-up: dose 20 mg/kg; details: in vivo, po; how it was run: as §1
Rattus norvegicus [8] = assay: Drug metabolism in Sprague-Dawley rat plasma assessed as dabigatran level at 20 mg/kg, administered via gastric tube after 1.5 hrs; type: ADME, organism-based; set-up: dose 20 mg/kg; details: in vivo, po; how it was run: as §1
Rattus norvegicus [9] = assay: Drug metabolism in Sprague-Dawley rat plasma assessed as HTMP level at 20 mg/kg, administered via gastric tube after 2 hrs; type: ADME, organism-based; set-up: dose 20 mg/kg; details: in vivo, po; how it was run: as §1
Rattus norvegicus [10] = assay: Drug metabolism in Sprague-Dawley rat plasma assessed as dabigatran level at 20 mg/kg, administered via gastric tube after 4 hrs; type: ADME, organism-based; set-up: dose 20 mg/kg; details: in vivo, po; how it was run: as §1
Rattus norvegicus [11] = assay: Drug metabolism in Sprague-Dawley rat plasma assessed as HTMP level at 20 mg/kg, administered via gastric tube after 0.5 hrs; type: ADME, organism-based; set-up: dose 20 mg/kg; details: in vivo, po; how it was run: as §1
Rattus norvegicus [12] = assay: Antithrombotic activity in Sprague-Dawley rat venous thrombosis model assessed as thrombus dry weight administered via gastric tube qd for 3 days after 2 hrs of last post dose
Rattus norvegicus [13] = assay: Drug metabolism in Sprague-Dawley rat plasma assessed as HTMP level at 20 mg/kg, administered via gastric tube after 0.25 hrs; type: ADME, organism-based; set-up: dose 20 mg/kg; details: in vivo, po; how it was run: as §1
Rattus norvegicus [14] = assay: Drug metabolism in Sprague-Dawley rat plasma assessed as dabigatran level at 20 mg/kg, administered via gastric tube after 1 hr; type: ADME, organism-based; set-up: dose 20 mg/kg; details: in vivo, po; how it was run: as §1
Rattus norvegicus [15] = assay: Drug metabolism in Sprague-Dawley rat plasma assessed as dabigatran level at 20 mg/kg, administered via gastric tube after 6 hrs; type: ADME, organism-based; set-up: dose 20 mg/kg; details: in vivo, po; how it was run: as §1
Rattus norvegicus [16] = assay: Drug metabolism in Sprague-Dawley rat plasma assessed as dabigatran level at 20 mg/kg, administered via gastric tube after 0.25 hrs; type: ADME, organism-based; set-up: dose 20 mg/kg; details: in vivo, po; how it was run: as §1
[17] = (§2) Antiplatelet activity against rabbit platelets assessed as inhibition of ADP-induced platelet aggregation; type: functional, cell-based; details: Oryctolagus cuniculus
Rattus norvegicus [18] = assay: Drug metabolism in Sprague-Dawley rat plasma assessed as dabigatran level at 20 mg/kg, administered via gastric tube after 0.5 hrs; type: ADME, organism-based; set-up: dose 20 mg/kg; details: in vivo, po; how it was run: as §1
Rattus norvegicus [19] = assay: Toxicity in Sprague-Dawley rat assessed as adverse effect at 20 mg/kg, administered via gastric tube; type: organism-based; set-up: dose 20 mg/kg; details: in vivo, po
Rattus norvegicus [20] = assay: Drug metabolism in Sprague-Dawley rat plasma assessed as HTMP level at 20 mg/kg, administered via gastric tube after 4 hrs; type: ADME, organism-based; set-up: dose 20 mg/kg; details: in vivo, po; how it was run: as §1
Platelet = assay: as §2; type: functional, cell-based; details: Oryctolagus cuniculus

IC50 [1]: 0.0728 µM
SMILES: CCCCCOC(=O)/N=C(/N)c1ccc(NCc2nc3cc(C(=O)N(CCC(=O)OCc4nc(C)c(C)nc4C)c4ccccn4)ccc3n2C)cc1

Drug metabolism (Rattus norvegicus [2]): 423 ng/mL
Drug metabolism (Rattus norvegicus [3]): 938 ng/mL
Drug metabolism (Rattus norvegicus [4]): 495 ng/mL
Drug metabolism (Rattus norvegicus [5]): 109 ng/mL
Drug metabolism (Rattus norvegicus [6]): 152 ng/mL
Drug metabolism (Rattus norvegicus [7]): 93.3 ng/mL
Drug metabolism (Rattus norvegicus [8]): 164 ng/mL
Drug metabolism (Rattus norvegicus [9]): 430 ng/mL
Drug metabolism (Rattus norvegicus [10]): 67.3 ng/mL
Drug metabolism (Rattus norvegicus [11]): 1075 ng/mL
Drug metabolism (Rattus norvegicus [13]): 955 ng/mL
Drug metabolism (Rattus norvegicus [14]): 264 ng/mL
Drug metabolism (Rattus norvegicus [15]): 18.2 ng/mL
Drug metabolism (Rattus norvegicus [16]): 245 ng/mL
IC50 [17]: 4030 µM
Drug metabolism (Rattus norvegicus [18]): 252 ng/mL
Drug metabolism (Rattus norvegicus [20]): 188 ng/mL
IC50 [1]: 0.0381 µM
SMILES: CCCCCCOC(=O)/N=C(/N)c1ccc(NCc2nc3cc(C(=O)N(CCC(=O)OCc4nc(C)c(C)nc4C)c4ccccn4)ccc3n2C)cc1
ED50 (Rattus norvegicus [12]): 2.1 mg/kg
Activity (Rattus norvegicus [19]): Non-toxic

IC50 [1]: 0.292 µM
SMILES: Cc1nc(C)c(COC(=O)CCN(C(=O)c2ccc3c(c2)nc(CNc2ccc(/C(N)=N\C(=O)OCc4ccccc4)cc2)n3C)c2ccccn2)nc1C

IC50 [1]: 0.00313 µM
SMILES: Cc1nc(C)c(COC(=O)CCN(C(=O)c2ccc3c(c2)nc(CNc2ccc(/C(N)=N\C(=O)OC(C)(C)C)cc2)n3C)c2ccccn2)nc1C
ED50 (Rattus norvegicus [12]): 1.8 mg/kg

IC50 [17]: 1670 µM
IC50 [1]: 8410 µM
SMILES: Cc1nc(C)c(CO)nc1C
ED50 (Rattus norvegicus [12]): 42.6 mg/kg

IC50 [1]: 0.295 µM
SMILES: Cc1nc(C)c(COC(=O)CCN(C(=O)c2ccc3c(c2)nc(CNc2ccc(/C(N)=N\C(=O)OC(C)C)cc2)n3C)c2ccccn2)nc1C

IC50 [1]: 0.326 µM
SMILES: CCCCCCOC(=O)NC(=N)c1ccc(NCc2nc3cc(C(=O)N(CCC(=O)OCC)c4ccccn4)ccc3n2C)cc1 [DABIGATRAN ETEXILATE]
ED50 (Rattus norvegicus [12]): 4.4 mg/kg
inhibition (Platelet): inactive

IC50 [1]: 0.218 µM
SMILES: CCOC(=O)/N=C(/N)c1ccc(NCc2nc3cc(C(=O)N(CCC(=O)OCc4nc(C)c(C)nc4C)c4ccccn4)ccc3n2C)cc1

IC50 [1]: 0.287 µM
SMILES: COC(=O)/N=C(/N)c1ccc(NCc2nc3cc(C(=O)N(CCC(=O)OCc4nc(C)c(C)nc4C)c4ccccn4)ccc3n2C)cc1
